The record followed here is ChEMBL document CHEMBL1144884, “Synthesis, activity, and molecular modeling studies of novel human aldose reductase inhibitors based on a marine natural product” (J Med Chem, 2003).

For test [1], the target named is T1, Aldo-keto reductase family 1 member B1 (Homo sapiens, UniProt P15121). The experiment in a line: (§1) In vitro inhibitory activity against recombinant human aldose reductase (ALR2) was determined.
A short description of test [2]: Inhibitory activity on sorbital accumulation in human retinal cells was determined. Type of test: functional, cell-based. The essentials: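 ARPE-19 human retinal cells grown in MEM with 0.5% fetal calf serum plus 50 mM glucose. Compounds added in DMSO, then 16 h at 37 °C under 5% CO2. Cells lysed with 8% perchloric acid and neutralised with KOH. Sorbitol measured by colorimetric kit. IC50 taken as the concentration halving sorbitol accumulation; mean of three experiments.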

In test [3] the target is T1, Aldo-keto reductase family 1 member B1. The experiment in a line: In vitro inhibition of recombinant human aldose reductase (ALR2). The essentials:
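Recombinant human ALR2 expressed in baculovirus-infected Sf9 cells, purified by dye-affinity chromatography. Assay at 37 °C: 100 mM sodium phosphate pH 6.2, 400 mM ammonium sulfate, 5 mU/mL enzyme, 0.1 mM NADPH. DMSO-dissolved compound preincubated 5 min, then 10 mM glyceraldehyde added; A340 decrease followed 6 min.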

The target is the same in test [4]. The description is as §1. The method in brief: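 Recombinant hALR2 expressed in baculovirus-infected Sf9 cells, purified by affinity chromatography. Run at 37 °C in 100 mM sodium phosphate pH 6.2, 400 mM ammonium sulfate, 5 mU/mL enzyme, 0.1 mM NADPH. Compounds in DMSO preincubated 5 min. Started with 10 mM glyceraldehyde; A340 decrease read over 6 min.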
The source holds these as a separate data set.

Regarding `Oc1c(Oc2c(O)c(Br)c(Br)c(Br)c2Br)cc(Br)c(Br)c1Br`, the IC50 in test [1] is 5.5 µM; in test [2], 7 µM.

As to `COc1cc(Br)c(Br)c(Br)c1Oc1cc(Br)cc(Br)c1OC`, the inhibition in test [3] was 0%.

On to `Oc1cc(Br)c(Br)c(Br)c1Oc1cc(Br)cc(Br)c1O`, for which the inhibition in test [3] is 0%.

Consider `O=C(O)COc1c(Br)cc(Br)cc1Oc1c(Br)c(Br)c(Br)c(Br)c1OCC(=O)O`, for which, in test [1], the IC50 was 25 µM.

With `Oc1c(Br)cc(Br)cc1Oc1c(O)c(Br)c(Br)c(Br)c1Br`, the IC50 in test [4] came to 6.4 µM; in test [2], 3 µM.

With `COc1cc(Br)c(Br)cc1Oc1cc(Br)c(Br)cc1OC`, the inhibition in test [3] is 0%.

As for `COc1c(Nc2cc(Br)c(Br)c(Br)c2OC)cc(Br)c(Br)c1Br`, in test [3], the inhibition stood at 0%.

`O=C1NC(=O)[C@@]2(CCOc3ccc(F)cc32)N1` [SORBINIL] showed a 50% inhibitory concentration (IC50) in test [2] of 4 µM.

`Oc1c(Br)cc(Br)cc1Oc1c(Br)cc(Br)c(Br)c1O`: the inhibition in test [3] was 25%.

In the case of `Oc1c(Br)cc(Oc2cc(Br)c(Br)c(Br)c2O)c(O)c1Br`, the IC50 in test [1] is 4.4 µM; in test [2], 8 µM.

In the case of `Oc1c(Oc2cc(Br)c(Br)c(Br)c2O)cc(F)c(Br)c1Br`, the values for the IC50 in test [1] and in test [2] were 3.2 µM and 11 µM, respectively.

For the compound `Oc1ccc(Br)cc1Oc1cc(Br)ccc1O`, in test [3], the inhibition stood at 32%.

As for `Oc1c(Nc2cc(Br)c(Br)c(Br)c2O)cc(Br)c(Br)c1Br`, the inhibition in test [3] turned out to be 18%.

Turning to `CC(=O)Oc1c(Br)cc(Br)cc1Oc1c(Br)c(Br)c(Br)c(Br)c1OC(C)=O`, the inhibition in test [3] was 0%.

On to `COc1ccc2c(C(=S)N(C)CC(=O)O)cccc2c1C(F)(F)F` [TOLRESTAT], for which, in test [2], it took 0.02 µM to reach half-maximal inhibition (IC50).

Turning to `COc1c(Br)cc(Br)cc1Oc1c(Br)c(Br)c(Br)c(Br)c1OC`, the inhibition in test [3] amounted to 0%.

As for `Nc1c(Oc2cc(Br)c(Br)c(Br)c2O)cc(Br)c(Br)c1Br`, the IC50 in test [1] worked out at 8.9 µM; in test [2], 6 µM.

As for `COC(=O)COc1c(Br)cc(Br)cc1Oc1c(Br)c(Br)c(Br)c(Br)c1OCC(=O)OC`, in test [3], the inhibition came to 0%.

Take `Oc1c(Oc2cc(Cl)c(Cl)c(Cl)c2O)cc(Cl)c(Cl)c1Cl`: the concentration for half-maximal inhibition (IC50) in test [1] was found to be 3.2 µM; in test [2], 0.24 µM.

Regarding `COc1c(Br)c(Br)c(Br)c(Br)c1Oc1cc(O)cc(Br)c1O`, the inhibition in test [3] came out at 0%.

For the compound `Oc1cc(Br)c(O)c(Oc2c(O)c(Br)c(Br)c(Br)c2Br)c1`, in test [3], the inhibition was 38%.

With `Oc1cc(Br)c(Br)cc1Oc1cc(Br)c(Br)cc1O`, the inhibition in test [3] was 46%.

Take `Oc1c(Oc2cc(Br)c(Br)c(Br)c2O)cc(Br)c(Br)c1Br`: the IC50 came to 5.7 µM in test [1] and 1 µM in test [2].

The IC50 is the midpoint of a concentration-inhibition curve. As usually defined, the inhibition is the percentage by which the read-out fell short of the control.
